Six compounds from ChEMBL document CHEMBL3244306, “Folate analogues altered in the C9-N10 bridge region: N10-Toxylisohomofolic acid and N10-Toxylisohomoaminopterin” (1978) can be followed below.

Usually inhibition stands for the drop in the measured response relative to a control, in per cent. For orientation: GI50 means the concentration that inhibits growth by half.

Assay [1] addresses Dihydrofolate reductase (Lactobacillus casei) (UniProt P00381). Kind of assay: Inhibition of Lactobacillus casei DHFR at 1 X 10^-4 M relative to control. The note with it: Lacticaseibacillus casei.
In assay [2] the target is T1, Thymidylate synthase (Lactobacillus casei) (UniProt P00469).
T1 sequence (whole entry): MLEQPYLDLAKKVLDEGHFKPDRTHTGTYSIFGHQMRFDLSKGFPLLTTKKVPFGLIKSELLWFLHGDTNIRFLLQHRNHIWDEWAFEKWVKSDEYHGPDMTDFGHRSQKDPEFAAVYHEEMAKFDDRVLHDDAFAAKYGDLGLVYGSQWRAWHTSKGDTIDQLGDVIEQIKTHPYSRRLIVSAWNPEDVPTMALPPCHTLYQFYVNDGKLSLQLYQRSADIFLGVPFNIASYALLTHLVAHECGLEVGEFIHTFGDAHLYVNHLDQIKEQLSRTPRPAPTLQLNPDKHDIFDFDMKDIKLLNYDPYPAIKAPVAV
Kind of assay: Inhibition of Lactobacillus casei thymidylate synthase assessed as conversion of dUMP32 to dTP32PP at 6 X 10^-5 M after 30 mins relative to control. The conditions noted are these: Lacticaseibacillus casei.

In assay [3] the test system is Lacticaseibacillus casei. The experiment in a line: Antibacterial activity against methotrexate-resistant Lactobacillus casei assessed as growth inhibition up to 4 ug/ml. The assay is classed as functional, organism-based.
Assay [4] deals with Lacticaseibacillus casei. Kind of assay: Inhibition of 5-[14C]methyltetrahydrofolate uptake in Lactobacillus casei at 4 X 10^-7 M relative to control. The assay is classed as functional. The gist of the method: (§1)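 Cells (1.0 × 10⁹, 1.0 mg dry weight) in 0.1 M potassium phosphate pH 6.5 with 1% glucose and […] (40000 cpm) 5-[¹⁴C]methyltetrahydrofolate, 1.0 mL total. Incubated 1 min at 37 °C, then stopped by membrane filtration with three ice-cold saline washes. Dried filters were scintillation counted. Uptake is compared with a control.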

The test system of assay [5] is Lacticaseibacillus casei. The experiment in a line: Antibacterial activity against Lactobacillus casei ATCC 7469 assessed as growth inhibition. The assay is classed as functional.
The test system of assay [6] is Enterococcus faecium. The experiment in a line: Antibacterial activity against methotrexate-resistant Streptococcus faecium assessed as growth inhibition up to 4 ug/ml. The assay is classed as functional, organism-based.
Assay [7] concerns Enterococcus faecium. Kind of assay: Antibacterial activity against Streptococcus faecium ATCC 8043 assessed as growth inhibition. The assay is classed as functional.
For assay [8], the target named is Dihydrofolate reductase (Lactobacillus casei) (UniProt P00381). Kind of assay: Inhibition of Lactobacillus casei DHFR at 6.2 X 10^-5 M relative to control. The conditions noted are these: Lacticaseibacillus casei.
The target of assay [9] is T1, Thymidylate synthase (Lactobacillus casei). Kind of assay: Inhibition of Lactobacillus casei thymidylate synthase assessed as conversion of dUMP32 to dTP32PP at 1 X 10^-4 M after 30 mins relative to control. The conditions noted are these: Lacticaseibacillus casei.
The subject of another assay is Pediococcus. The experiment in a line: Antimicrobial activity against Pediococcus cerevisiae ATCC 8081 assessed as growth inhibition. The assay is classed as functional.
For assay [10], the system named is Lacticaseibacillus casei. The experiment in a line: Inhibition of 5-[14C]methyltetrahydrofolate uptake in Lactobacillus casei at 1 X 10^-4 M relative to control. The assay is classed as functional. A digest of the protocol:
as §1

For assay [11], the system named is Lacticaseibacillus casei. Kind of assay: Inhibition of 5-[14C]methyltetrahydrofolate uptake in Lactobacillus casei at 1.5 X 10^-5 M relative to control. The assay is classed as functional. The gist of the method: as §1
Assay [12] deals with Lacticaseibacillus casei. The experiment in a line: Inhibition of 5-[14C]methyltetrahydrofolate uptake in Lactobacillus casei at 1.6 X 10^-6 M relative to control. The assay is classed as functional. A digest of the protocol: as §1

Structures are written as SMILES. In brackets after ≈: the same amount, converted by molar mass. Activity calls are given as the source filed them. The rule behind the calls is not given here.

Sequence of Dihydrofolate reductase (Lactobacillus casei) (P00381 whole entry): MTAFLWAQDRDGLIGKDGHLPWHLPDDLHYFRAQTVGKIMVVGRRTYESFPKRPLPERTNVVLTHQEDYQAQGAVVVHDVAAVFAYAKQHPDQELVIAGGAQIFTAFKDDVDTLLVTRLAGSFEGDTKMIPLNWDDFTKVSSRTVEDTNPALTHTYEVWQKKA

`Cc1ccc(S(=O)(=O)N(Cc2ccc(C(=O)O)cc2)Cc2cnc3nc(N)nc(O)c3n2)cc1`: the results for the inhibition in assay [1] and in assay [2] were 25% and 15%, respectively.

Take `Cc1ccc(S(=O)(=O)N(Cc2ccc(C(=O)N[C@@H](CCC(=O)O)C(=O)O)cc2)Cc2cnc3nc(N)nc(N)c3n2)cc1`: the “growth inhibition (GI)” value in the assay on Lacticaseibacillus casei [3], in the assay on Enterococcus faecium [6] and in the assay with Pediococcus was “inactive” each time. This compound displayed an inhibition at 0.4 µM in the assay with Lacticaseibacillus casei [4] of 50%. The figures for the GI50 in the assay on Lacticaseibacillus casei [5] and with Enterococcus faecium [7] were 0.2 µg/mL (≈ 0.329 µM) and 3.8 µg/mL (≈ 6.24 µM), respectively. The inhibition in assay [8] was found to be 50%; in [9], 20%.

For the compound `COC(=O)c1ccc(CN(CC2=Nc3c(N)nc(N)nc3NC2)S(=O)(=O)c2ccc(C)cc2)cc1`, testing at 100 µM with Lacticaseibacillus casei [10] gave an inhibition of 32%. Moreover, the inhibition in assay [1] and in assay [9] was 0% each time.

`COC(=O)c1ccc(CN(Cc2cnc3nc(N)nc(O)c3n2)S(=O)(=O)c2ccc(C)cc2)cc1`: the inhibition turned out to be 23% in assay [1] and 16% in assay [2]. For the same compound, in the assay with Lacticaseibacillus casei [11], 15 µM produced 50% inhibition.

Take `Cc1ccc(S(=O)(=O)N(Cc2ccc(C(=O)N[C@@H](CCC(=O)O)C(=O)O)cc2)Cc2cnc3nc(N)nc(O)c3n2)cc1`: the “growth inhibition (GI)” value with Lacticaseibacillus casei [3], in the assay on Lacticaseibacillus casei [5], in the assay on Enterococcus faecium [6], in the assay on Enterococcus faecium [7] and in the assay with Pediococcus was “inactive” each time. Moreover, the values for the inhibition in assay [1] and in assay [2] were 32% and 12%, respectively. In the assay with Lacticaseibacillus casei [4], this compound had an inhibition at 0.4 µM of 50%.

Consider `Cc1ccc(S(=O)(=O)N(Cc2ccc(C(=O)O)cc2)Cc2cnc3nc(N)nc(N)c3n2)cc1`, for which the inhibition in assay [1] was 17%; in [9] it was 0%. This compound displayed an inhibition at 1.6 µM in the assay on Lacticaseibacillus casei [12] of 50%.
